Measured values of several laboratories.
Compare with care: the assays were run in different laboratories.
NR3C2: Mineralocorticoid receptor (NR3C2, Homo sapiens, UniProt P08235)
ATP2A1: Sarcoplasmic/endoplasmic reticulum calcium ATPase 1 (ATP2A1, Oryctolagus cuniculus, UniProt P04191)
PIK3CD: Phosphatidylinositol 4,5-bisphosphate 3-kinase catalytic subunit delta isoform (PIK3CD, Homo sapiens, UniProt O00329)
NTSR1: Neurotensin receptor type 1 (NTSR1, Homo sapiens, UniProt P30989)
COQ8A: Atypical kinase COQ8A, mitochondrial (COQ8A, Homo sapiens, UniProt Q8NI60)

Compound | target | test | setting | measurement | value
C[C@]12CCC(=O)C=C1CC[C@@H]1[C@@H]2[C@@H](O)C[C@@]2(C=O)[C@H]1CC[C@]2(O)C(=O)CO | NR3C2 | reporter gene, agonist, luciferase |  | EC50 | 19.6 nM
NC(=O)c1ncc(N2CCCCC2)nc1Nc1ccc(C2CCN(C[C@H]3CCN(c4ccc5c(c4)C(=O)N(C4CCC(=O)NC4=O)C5=O)C3)CC2)cc1 (stereo partly drawn) | Tyrosine-protein kinase BTK (BTK, Homo sapiens, UniProt Q06187, T474I) | binding, SPR |  | Kd | 18 nM
COc1cc(/C=C/C(O)=C/C(=O)/C=C/c2ccc(O)cc2)ccc1O | ATP2A1 | binding, fluorescence | pH 7.2 | Kd | 8000 nM
Cc1nc(Nc2ccc3c(c2)C(C)(C)C(=O)N3)c2ccccc2n1 | PIK3CD | enzyme activity, inhibitor, ADP detection |  | IC50 | > 1000 nM
COc1ccccc1C1CCN(c2nc(C3(C)CCCC3)nc3ccc(N(C)CCO)cc23)CC1 | NTSR1 | β-arrestin recruitment, agonist |  | EC50 | 40200 nM
CCc1ccc(NC(=O)CSc2nc(-c3cccc(OC)c3)nc3c2Cc2c(CO)cnc(C)c2O3)cc1 | COQ8A | ligand displacement, TR-FRET |  | IC50 | 2170 nM
COc1cc(/C=C/C(=O)O)ccc1O | ATP2A1 | binding, fluorescence | pH 7.2 | Kd | 86000 nM
Cc1nc(Nc2ccc3c(c2)C(C)(C)C(=O)N3C)c2ccccc2n1 | PIK3CD | enzyme activity, inhibitor, ADP detection |  | IC50 | 719 nM
Cc1ccc(Nc2nc3nonc3nc2Nc2cccc(C(F)(F)F)c2)cc1Cl | COQ8A | ligand displacement, TR-FRET |  | IC50 | 970 nM
CC(C)(C)OC(=O)N1CCN(Cc2ccn(Cc3ccc(Cl)cc3)c(=O)c2O)CC1 | Lysine-specific demethylase 4E (KDM4E, Homo sapiens, UniProt B2RXH2) | enzyme activity, inhibitor, AlphaScreen |  | IC50 | 6180 nM
Cc1ccc2c(=O)cc(C(=O)Nc3c(C(=O)c4ccc(F)cc4)oc4ccccc34)oc2c1C | COQ8A | ligand displacement, TR-FRET |  | IC50 | 9680 nM
COc1cc2ncnc(N(C)c3ccc4c(c3)/C(=C/c3ccccc3)C(=O)N4C)c2cc1OC (mixture of isomers) | PIK3CD | enzyme activity, inhibitor, ADP detection |  | IC50 | 416 nM
C[C@]12C[C@H](O)[C@H]3[C@@H](CCC4=CC(=O)CC[C@@]43C)[C@@H]1CC[C@@H]2C(=O)CO | NR3C2 | reporter gene, agonist, luciferase |  | EC50 | 11.3 nM
COc1ccccc1C1CCN(c2nc(C3(C(F)(F)F)CCCC3)nc3ccc(N(C)CCO)cc23)CC1 | NTSR1 | β-arrestin recruitment, agonist |  | EC50 | 18000 nM
Cc1nc(Nc2ccc3c(c2)/C(=C/c2ccccc2C)C(=O)N3)c2ccccc2n1 | PIK3CD | enzyme activity, inhibitor, ADP detection |  | IC50 | 126 nM
CCc1ccc(NC(=O)CSc2nc(-c3ccc(C)cc3)nc3c2Cc2c(CO)cnc(C)c2O3)cc1 | COQ8A | ligand displacement, TR-FRET |  | IC50 | 8630 nM
Cc1nc(Nc2ccc3c(c2)CC(=O)N3)c2ccccc2n1 | PIK3CD | enzyme activity, inhibitor, ADP detection |  | IC50 | 397 nM
C=C[C@@]1(C)CC(=O)[C@]2(O)[C@@]3(C)[C@@H](O)CCC(C)(C)[C@@H]3[C@H](O)[C@H](OC(C)=O)[C@@]2(C)O1 | Adenylate cyclase type 5 (ADCY5, Homo sapiens, UniProt O95622) | cAMP, agonist, TR-FRET |  | EC50 | 10000 nM
